{
  "source": "ChEMBL document CHEMBL5104108",
  "about": "“Concise synthesis and biological activity evaluation of novel pyrazinyl-aryl urea derivatives against several cancer cell lines, which can especially induce T24 apoptotic and necroptotic cell death” (RSC Med Chem, 2022)",
  "key": {"T-24 [1]": {"system": "T-24", "experiment": "Induction of mitochondrial dysfunction in human T24 cells assessed as decrease in mitochondrial membrane potential at 5 to 10 uM measured by JC-1 staining based assay", "format": "functional, cell-based", "details": "dose 5-10 µM", "method_in_brief": "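Floating and adherent T24 cells pooled after pretreatment. Washed in cold PBS and stained in the dark with JC-1 (10 μg mL−1). Red and green fluorescence imaged by laser scanning confocal microscopy, five random fields per sample.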"}, "[2]": {"experiment": "Antiproliferative activity against human HCV-29 cells measured after 48 hrs by MTT assay", "format": "functional, cell-based", "details": "HCV-29, 48 h", "method_in_brief": "(§1)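 Cells seeded 5 × 10^3 per well, grown overnight at 37 °C, then exposed to compound at final 1–40 μM (1, 2.5, 5, 7.5, 10, 12.5, 15, 20, 30, 40 μM) for the stated period. MTT added, 4 h at 37 °C, formazan dissolved in DMSO, absorbance read. IC50 = concentration killing 50% of cells relative to untreated control; mean ± S.D. of four independent experiments.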"}, "T-24 [3]": {"system": "T-24", "experiment": "Down-regulation of VEGFR-1 mRNA expression in human T24 cells at 5 to 10 uM measured by RT-PCR analysis", "format": "functional, cell-based", "details": "dose 5-10 µM"}, "T-24 [4]": {"system": "T-24", "experiment": "Antiproliferative activity against human T24 cells measured after 24 hrs by MTT assay", "format": "functional, cell-based", "details": "T-24, 24 h", "method_in_brief": "as §1"}, "[5]": {"experiment": "AUC (0 to 48 hrs) in Sprague-Dawley rat at 12 mg/kg, IG measured HPLC analysis", "format": "ADME, organism-based", "set-up": "time < 48 hr, dose 12 mg/kg, route ig", "details": "in vivo, po"}, "T-24 [6]": {"system": "T-24", "experiment": "Induction of apoptosis in human T24 cells at 5 to 7.5 uM measured after 10 hrs by Hoechst 33342 and propidium iodide staining based flow cytometry analysis", "format": "functional, cell-based", "details": "dose 5-7.5 µM"}, "T-24 [7]": {"system": "T-24", "experiment": "Up-regulation of caspase-8 mRNA expression in human T24 cells at 2.5 to 7.5 uM measured after 10 hrs by RT-PCR analysis", "format": "functional, cell-based", "details": "dose 2.5-7.5 µM"}, "T-24 [8]": {"system": "T-24", "experiment": "Induction of necroptosis in human T24 cells assessed as viable cells at 12.5 uM and measured by trypan blue exclusion assay", "format": "functional", "details": "read-out: Activity", "method_in_brief": "(§2)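 T24 cells (2 × 10^5/well) exposed for 16 h with or without Nec-1 (60 μM), then stained with trypan blue. Viable and dead cells counted. Result given as % viable cells relative to untreated control.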"}, "T-24 [9]": {"system": "T-24", "experiment": "Induction of intracellular reactive oxygen species production in human T24 cells assessed as ROS level at 7.5 uM measured after 16 hrs by flow cytometry analysis", "format": "functional, cell-based", "method_in_brief": "(§3)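 After 16 h treatment, floating and adherent T24 cells pooled and loaded with DCFH-DA (final 10 μM) for 30 min at 37 °C in the dark, washed, resuspended in PBS and analyzed by flow cytometry; fluorescence also quantified by luminescence spectrometry. ROS expressed relative to control; mean ± S.D. of three independent experiments.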"}, "T-24 [10]": {"system": "T-24", "experiment": "Induction of necroptosis in human T24 cells assessed as viable cells at 10 uM and measured by trypan blue exclusion assay", "format": "functional", "details": "read-out: Activity", "method_in_brief": "as §2"}, "T-24 [11]": {"system": "T-24", "experiment": "Induction of apoptosis in human T24 cells assessed as apoptotic cells at 5 uM measured after 10 hrs by Annexin-V/FITC and propidium iodide staining based flow cytometry analysis", "format": "functional", "method_in_brief": "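T24 cells in 60 mm dishes treated 10 h at 37 °C, collected, PBS-washed, resuspended in binding buffer, stained with Annexin V-FITC and PI for 15 min at room temperature in the dark. At least 1 × 10^4 events per sample by flow cytometry; apoptotic cells = early (Annexin+/PI−) plus late (Annexin+/PI+). Triplicate experiments.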"}, "T-24 [12]": {"system": "T-24", "experiment": "Up-regulation of MLKL expression in human T24 cells at 7.5 to 10 uM measured after 16 hrs by Western blot analysis", "format": "functional, cell-based", "details": "dose 7.5-10 µM"}, "T-24 [13]": {"system": "T-24", "experiment": "Down-regulation of p-RIPK3 expression in human T24 cells at 7.5 to 10 uM measured in presence of 60 uM Nec-1 after 16 hrs by Western blot analysis", "format": "functional, cell-based", "details": "dose 7.5-10 µM", "method_in_brief": "(§4)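 T24 cells co-incubated 16 h with or without Nec-1 (60 μM). Lysates quantified by BCA, 40 μg protein resolved by SDS-PAGE, transferred to PVDF, probed with primary and peroxidase-conjugated secondary antibodies, detected by ECL. Band gray values normalized to β-actin loading control.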"}, "[14]": {"experiment": "AUC (0 to 48 hrs) in Sprague-Dawley rat at 6 mg/kg, IG measured HPLC analysis", "format": "ADME, organism-based", "set-up": "time < 48 hr, dose 6 mg/kg, route ig", "details": "in vivo, po"}, "T-24 [15]": {"system": "T-24", "experiment": "Down-regulation of VEGFR-1 mRNA expression in human T24 cells at 7.5 uM measured in presence of 25 uM apatinib by RT-PCR analysis", "format": "functional, cell-based"}, "T-24 [16]": {"system": "T-24", "experiment": "Induction of intracellular reactive oxygen species production in human T24 cells assessed as ROS level at 5 uM measured after 16 hrs by flow cytometry analysis", "format": "functional, cell-based", "method_in_brief": "as §3"}, "T-24 [17]": {"system": "T-24", "experiment": "Up-regulation of RIPK1 expression in human T24 cells at 2.5 to 7.5 uM measured by ELISA assay", "format": "functional, cell-based", "details": "dose 2.5-7.5 µM", "method_in_brief": "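T24 cells pretreated, collected, diluted in PBS, counted and stored overnight at −20 °C. After membrane disruption, lysates centrifuged at 5000 × g for 5 min (4 °C). RIPK1, RIPK3 and MLKL levels then measured with ELISA kits.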"}, "[18]": {"experiment": "Selectivity index, ratio IC50 for antiproliferative activity against human HCV-29 cells over IC50 for antiproliferative activity against human T24 cells", "format": "toxicity, cell-based", "details": "HCV-29 cells versus T24 cells", "method_in_brief": "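MTT assay, 48 h exposure at final 1–40 μM in T24 and normal bladder epithelial HCV29 cells (5 × 10^3/well, seeded overnight, 37 °C). MTT added for 4 h and formazan dissolved in DMSO. IC50 taken relative to untreated control, four parallel samples. SI = IC50(HCV29)/IC50(T24).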"}, "T-24 [19]": {"system": "T-24", "experiment": "Down-regulation of RIPK2 expression in human T24 cells at 7.5 to 10 uM measured in presence of 60 uM Nec-1 after 16 hrs by Western blot analysis", "format": "functional, cell-based", "details": "dose 7.5-10 µM", "method_in_brief": "as §4"}, "T-24 [20]": {"system": "T-24", "experiment": "Induction of apoptosis in human T24 cells assessed as increase in caspase-3 expression at 0 to 5 uM measured by Western blot analysis", "format": "functional, cell-based", "details": "dose 0-5 µM", "method_in_brief": "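Apoptosis-related proteins measured by Western blot in T24 lysates: 40 μg protein per lane by SDS-PAGE, PVDF transfer, primary and peroxidase-linked secondary antibodies, ECL detection, densitometry of gray values with β-actin as loading control.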"}, "T-24 [21]": {"system": "T-24", "experiment": "Antiproliferative activity against human T24 cells measured after 48 hrs by MTT assay", "format": "functional, cell-based", "details": "T-24, 48 h", "method_in_brief": "as §1"}, "T-24 [22]": {"system": "T-24", "experiment": "Up-regulation of RIPK2 expression in human T24 cells at 7.5 to 10 uM measured after 16 hrs by Western blot analysis", "format": "functional, cell-based", "details": "dose 7.5-10 µM"}, "T-24 [23]": {"system": "T-24", "experiment": "Down-regulation of MLKL expression in human T24 cells at 7.5 to 10 uM measured in presence of 60 uM Nec-1 after 16 hrs by Western blot analysis", "format": "functional, cell-based", "details": "dose 7.5-10 µM", "method_in_brief": "as §4"}, "T-24 [24]": {"system": "T-24", "experiment": "Up-regulation of p-MLKL expression in human T24 cells at 7.5 to 10 uM measured after 16 hrs by Western blot analysis", "format": "functional, cell-based", "details": "dose 7.5-10 µM"}, "T-24 [25]": {"system": "T-24", "experiment": "Induction of intracellular reactive oxygen species production in human T24 cells assessed as ROS level at 10 uM measured after 16 hrs by flow cytometry analysis", "format": "functional, cell-based", "method_in_brief": "as §3"}, "[26]": {"experiment": "Absorption rate constant in Sprague-Dawley rat at 6 mg/kg, IG measured HPLC analysis", "format": "ADME, organism-based", "details": "in vivo, po"}, "T-24 [27]": {"system": "T-24", "experiment": "Up-regulation of RIPK1 expression in human T24 cells at 7.5 to 10 uM measured after 16 hrs by Western blot analysis", "format": "functional, cell-based", "details": "dose 7.5-10 µM"}},
  "note": "Activity calls are given as the source filed them. No cut-off for these calls is given here.",
  "data": [
    {"smiles": "O=C(Nc1ccc(C(F)(F)F)cc1)Nc1cccc(CNc2nccnc2Cl)c1", "values": [
      {"measurement": "Activity", "setting": "T-24 [1]", "result": "Active"},
      {"measurement": "IC50", "setting": "[2]", "result": 30, "unit": "µM"},
      {"measurement": "Activity", "setting": "T-24 [3]", "result": "Active"},
      {"measurement": "IC50", "setting": "T-24 [4]", "result": 9.18, "unit": "µM"},
      {"measurement": "AUC(0-t) at 48 h", "setting": "[5]", "result": 75.8, "unit": "µg·h/mL"},
      {"measurement": "Activity", "setting": "T-24 [6]", "result": "Active"},
      {"measurement": "Activity", "setting": "T-24 [7]", "result": "Active"},
      {"measurement": "viability at 12.5 µM", "setting": "T-24 [8]", "result": 24.8, "unit": "%"},
      {"measurement": "Activity", "setting": "T-24 [9]", "result": "Active"},
      {"measurement": "viability at 10 µM", "setting": "T-24 [10]", "result": 38, "unit": "%"},
      {"measurement": "Activity", "setting": "T-24 [11]", "result": 14.83, "unit": "%"},
      {"measurement": "Activity", "setting": "T-24 [12]", "result": "Active"},
      {"measurement": "Activity", "setting": "T-24 [13]", "result": "Active"},
      {"measurement": "AUC(0-t) at 48 h", "setting": "[14]", "result": 30.8, "unit": "µg·h/mL"},
      {"measurement": "Activity", "setting": "T-24 [15]", "result": "Active"},
      {"measurement": "Activity", "setting": "T-24 [16]", "result": "Active"},
      {"measurement": "Activity", "setting": "T-24 [17]", "result": "Active"},
      {"measurement": "SI", "setting": "[18]", "result": 6.56},
      {"measurement": "Activity", "setting": "T-24 [19]", "result": "Active"},
      {"measurement": "Activity", "setting": "T-24 [20]", "result": "Active"},
      {"measurement": "IC50", "setting": "T-24 [21]", "result": 4.58, "unit": "µM"},
      {"measurement": "Activity", "setting": "T-24 [22]", "result": "Active"},
      {"measurement": "Activity", "setting": "T-24 [23]", "result": "Active"},
      {"measurement": "Activity", "setting": "T-24 [24]", "result": "Active"},
      {"measurement": "Activity", "setting": "T-24 [25]", "result": "Active"},
      {"measurement": "Ka", "setting": "[26]", "result": 0.098, "unit": "h⁻¹"},
      {"measurement": "Activity", "setting": "T-24 [27]", "result": "Active"}
    ]}
  ]
}
